# Assays:
# Escherichia coli = assay: Antibacterial activity against Escherichia coli UTI89 assessed as number of wells with agglutination by hemagglutinination assay; assay type: functional
# Outline: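 UTI89 grown with pilicide at 250 μM; culture piliation then scored by hemagglutination titer, expressed as number of wells with agglutination (2ⁿ); value is the average of duplicate runs.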
# Chaperone protein PapD = target: T1, Chaperone protein PapD (Escherichia coli, UniProt P15319); assay: Inhibition of Escherichia coli UTI89 PapD chaperon assessed as inhibition of biofilm formation
# T1 sequence (P15319 whole entry): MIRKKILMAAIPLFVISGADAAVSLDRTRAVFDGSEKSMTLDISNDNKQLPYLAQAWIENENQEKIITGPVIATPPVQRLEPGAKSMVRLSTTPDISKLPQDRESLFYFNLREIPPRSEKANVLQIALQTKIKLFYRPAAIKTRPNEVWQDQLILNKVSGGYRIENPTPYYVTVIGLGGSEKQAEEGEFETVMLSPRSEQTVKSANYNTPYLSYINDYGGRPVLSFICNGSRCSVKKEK
# Outline: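 Pilus-dependent biofilm assay with whole E. coli UTI89 grown on polyvinylchloride in the presence of pilicide; biofilm amount taken as readout of piliation block. IC50 calculated from 16-32 data points at every concentration.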
SMILES,Activity (Escherichia coli),IC50 (Chaperone protein PapD)
O=C(O)c1c(-c2ccccc2)sc2c(C3CC3)c(Cc3cccc4ccccc34)cc(=O)n12,4.5,
COc1ccc(-c2sc3c(C4CC4)c(Cc4cccc5ccccc45)cc(=O)n3c2C(=O)O)cc1,,Not Active
O=C(c1ccccc1)c1sc2c(C3CC3)c(Cc3cccc4ccccc34)cc(=O)n2c1C(=O)O,,Not Active
Cc1cccc(-c2sc3c(C4CC4)c(Cc4cccc5ccccc45)cc(=O)n3c2C(=O)O)c1,3,
O=C(O)c1c(-c2ccc3[nH]ccc3c2)sc2c(C3CC3)c(Cc3cccc4ccccc34)cc(=O)n12,,Not Active
O=C(O)c1c(-c2ccsc2)sc2c(C3CC3)c(Cc3cccc4ccccc34)cc(=O)n12,3.5,
O=C(O)c1c(Cc2ccccc2)sc2c(C3CC3)c(Cc3cccc4ccccc34)cc(=O)n12,3,

# Reference: ChEMBL document CHEMBL1212817, “Design and synthesis of C-2 substituted thiazolo and dihydrothiazolo ring-fused 2-pyridones: pilicides with increased antivirulence activity” (J Med Chem, 2010)
